Experimental data taken from ChEMBL document CHEMBL1155396, “The synthesis and angiotensin converting enzyme (ACE) inhibitory activity of chalcones and their pyrazole derivatives” (Bioorg Med Chem Lett, 2010).

Key:
[1] = molecular target: T1, Angiotensin-converting enzyme (Oryctolagus cuniculus, UniProt P12822); assay: (§1) Inhibition of ACE in rabbit lung assessed as decrease in dansylglycine concentration after 5 mins by HPLC analysis
T1 sequence (P12822 whole entry): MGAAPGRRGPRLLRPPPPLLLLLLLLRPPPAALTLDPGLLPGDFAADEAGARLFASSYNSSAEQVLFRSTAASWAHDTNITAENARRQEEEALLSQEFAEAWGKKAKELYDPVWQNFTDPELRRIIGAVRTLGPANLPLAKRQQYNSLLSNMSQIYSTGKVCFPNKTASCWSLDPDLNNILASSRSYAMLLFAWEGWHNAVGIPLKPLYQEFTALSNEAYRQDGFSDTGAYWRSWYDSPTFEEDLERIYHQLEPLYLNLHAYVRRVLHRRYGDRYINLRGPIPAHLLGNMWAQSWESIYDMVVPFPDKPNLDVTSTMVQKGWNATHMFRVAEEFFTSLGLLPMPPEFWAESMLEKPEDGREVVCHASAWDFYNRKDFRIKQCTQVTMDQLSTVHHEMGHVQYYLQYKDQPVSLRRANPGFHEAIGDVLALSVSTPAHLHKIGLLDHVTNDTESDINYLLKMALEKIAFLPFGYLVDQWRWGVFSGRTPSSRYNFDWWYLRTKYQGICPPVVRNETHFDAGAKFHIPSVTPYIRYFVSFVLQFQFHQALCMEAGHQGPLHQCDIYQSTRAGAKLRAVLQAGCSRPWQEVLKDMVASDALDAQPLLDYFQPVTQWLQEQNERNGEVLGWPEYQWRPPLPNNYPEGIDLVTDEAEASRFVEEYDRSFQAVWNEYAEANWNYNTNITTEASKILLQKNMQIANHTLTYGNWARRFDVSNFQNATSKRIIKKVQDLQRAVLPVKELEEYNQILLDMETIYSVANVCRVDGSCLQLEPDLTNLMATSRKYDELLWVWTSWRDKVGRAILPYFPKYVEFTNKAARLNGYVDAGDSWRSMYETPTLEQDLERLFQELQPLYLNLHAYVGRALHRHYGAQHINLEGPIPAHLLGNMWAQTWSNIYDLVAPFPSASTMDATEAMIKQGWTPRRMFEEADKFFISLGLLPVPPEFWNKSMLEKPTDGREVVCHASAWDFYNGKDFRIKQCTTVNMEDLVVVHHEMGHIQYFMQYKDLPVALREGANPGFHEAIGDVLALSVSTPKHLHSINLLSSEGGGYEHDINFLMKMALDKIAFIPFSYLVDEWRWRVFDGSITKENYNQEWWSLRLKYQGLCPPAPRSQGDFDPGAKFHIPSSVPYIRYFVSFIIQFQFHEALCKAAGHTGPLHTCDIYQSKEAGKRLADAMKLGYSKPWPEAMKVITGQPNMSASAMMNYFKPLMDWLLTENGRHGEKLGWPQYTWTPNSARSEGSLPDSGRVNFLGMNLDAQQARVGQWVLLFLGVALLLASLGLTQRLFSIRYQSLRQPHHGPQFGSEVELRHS
How it was run: (§2)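 Rabbit lung ACE, pre-incubated 5 min at 37 °C with compound dissolved in HEPES assay buffer. Reaction started with substrate dansyltriglycine (7.86 mM) plus internal standard dansyl-L-glutamine (0.353 mM), both in the added combined solution. Incubation time was set from a calibration curve. Dansylglycine was quantified by reversed-phase HPLC with UV detection, using isocratic 10 mM NaH₂PO₄ (pH 7)/acetonitrile 88:12. Percent inhibition was taken versus control, with IC50 by nonlinear regression; means of three experiments.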

[2] = molecular target: T2, Angiotensin-converting enzyme (Oryctolagus cuniculus) (UniProt P12822); assay: as §1; how it was run: as §2
T2 sequence (whole entry): T1 sequence (P12822 whole entry)

SMILES | IC50 [1] | inhibition [2]
COc1ccc(C2CC(c3cc(OC)c(OC)c(OC)c3)=NN2C)cc1N (centres undefined) | 749 µM | 
COc1ccc(C2CC(c3cc(OC)c(OC)c(OC)c3)=NN2C)cc1[N+](=O)[O-] (centres undefined) |  | Dose-dependent effect
O=c1cc(-c2ccc(O)c(O)c2)oc2cc(O[C@@H]3O[C@H](CO)[C@@H](O)[C@H](O)[C@H]3O)cc(O)c12 [GALUTEOLIN] | 280 µM | 
COc1cc(C2=NN(C)C(c3ccccc3)C2)cc(OC)c1OC (centres undefined) | 805 µM | 
COc1cccc(/C=C/C(=O)c2cc(OC)c(OC)c(OC)c2)c1 | 622 µM | 
COc1ccc(C2CC(c3cc(OC)c(OC)c(OC)c3)=NN2C)cc1 (centres undefined) | 435 µM | Dose-dependent effect
COc1ccc(C2CC(c3cc(OC)c(OC)c(OC)c3)=NN2C)cc1O (centres undefined) | 762 µM | 
COc1cc([C-]2CC(c3ccc([N+](=O)[O-])c(O)c3)[N+](C)=N2)cc(OC)c1OC (centres undefined) | 599 µM | 
COc1cc(C2CC(c3cc(OC)c(OC)c(OC)c3)=NN2C)ccc1O (centres undefined) | 674 µM | 
COc1ccc(C2CC(c3cc(OC)c(OC)c(OC)c3)=NN2C)cc1F (centres undefined) | 770 µM | 
COc1ccc(/C=C/C(=O)c2cc(OC)c(OC)c(OC)c2)cc1 | 574 µM | 
COc1cc(C(=O)/C=C/c2ccccc2)cc(OC)c1OC | 338 µM | Dose-dependent effect
O=c1c(O[C@@H]2O[C@H](CO)[C@H](O)[C@H](O)[C@H]2O)c(-c2ccc(O)cc2)oc2cc(O)cc(O)c12 [TRIFOLIN] | 260 µM | 
COc1ccc(/C=C/C(=O)c2cc(OC)c(OC)c(OC)c2)cc1[N+](=O)[O-] | 516 µM | 
COc1cc(C(=O)/C=C/c2ccc([N+](=O)[O-])c(O)c2)cc(OC)c1OC | 552 µM | 
COc1ccc(/C=C/C(=O)c2cc(OC)c(OC)c(OC)c2)cc1O | 225 µM | Dose-dependent effect
O=C(O)[C@H]1O[C@@H](Oc2c(-c3ccc(O)c(O)c3)oc3cc(O)cc(O)c3c2=O)[C@H](O)[C@@H](O)[C@@H]1O [QUERCETIN GLUCURONIDE] | 200 µM | 
COc1ccc(/C=C/C(=O)c2cc(OC)c(OC)c(OC)c2)cc1N | 219 µM | Dose-dependent effect
O=c1cc(-c2ccc(O)c(O)c2)oc2cc(O)cc(O)c12 [LUTEOLIN] | 290 µM | 
COc1ccc(/C=C/C(=O)c2cc(OC)c(OC)c(OC)c2)cc1F | 570 µM | 
COc1cc(/C=C/C(=O)c2cc(OC)c(OC)c(OC)c2)ccc1O | 246 µM | Dose-dependent effect
COc1ccc(C2C[C-](c3cc(OC)c(OC)c(OC)c3)N=[N+]2C)cc1[N+](=O)[O-] (centres undefined) | 213 µM | 
COc1cccc(C2CC(c3cc(OC)c(OC)c(OC)c3)=NN2C)c1 (centres undefined) | 889 µM | 
O=c1cc(-c2ccc(O)cc2)oc2cc(O)cc(O)c12 [APIGENIN] | 280 µM | 
